# Results: ChEMBL document CHEMBL4689842, “EUbOPEN Chemogenomics Library wave 1” (2021)
# Test system: U2OS
# Assay: Multiplex assay against U2OS
# Type: toxicity, cell-based
# Conditions: human
# Outline: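 Cells were classed with CellPathfinder machine-learning gating, first as Hoechst high-intensity objects or normal cells, then (normal cells) as healthy, pyknosed or fragmented nuclei, and finally (pyknosed cells) as mitotic or apoptotic. Staining of live cells at seeding used Hoechst33342, BioTracker Green Microtubule Cytoskeleton Dye, MitoTracker Red and Annexin V Alexa Fluor 680, with imaging on a CQ1 microscope at 37°C and 5% CO2 after compound addition. Tubulin, mitochondrial-mass and membrane-permeability phenotypes are per cents of healthy-nucleus cells.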
# [1] = 12 h, 1 µM, compound concentration 1 uM, replicate 1
# [2] = 12 h, 1 µM, compound concentration 1 uM, replicate 2
# [3] = 12 h, 10 µM, compound concentration 10 uM, replicate 1
# [4] = 12 h, 10 µM, compound concentration 10 uM, replicate 2
# [5] = 24 h, 1 µM, compound concentration 1 uM, replicate 1
# [6] = 24 h, 1 µM, compound concentration 1 uM, replicate 2
# [7] = 24 h, 10 µM, compound concentration 10 uM, replicate 1
# [8] = 24 h, 10 µM, compound concentration 10 uM, replicate 2
# [9] = 48 h, 1 µM, compound concentration 1 uM, replicate 1
# [10] = 48 h, 1 µM, compound concentration 1 uM, replicate 2
# [11] = 48 h, 10 µM, compound concentration 10 uM, replicate 1
# [12] = 48 h, 10 µM, compound concentration 10 uM, replicate 2
smiles,measurement,setting,value
CC[C@H](C)C(=O)O[C@H]1C[C@@H](C)C=C2C=C[C@H](C)[C@H](CC[C@@H]3C[C@@H](O)CC(=O)O3)[C@H]21 [LOVASTATIN],Population Apoptotic (%),[1],21%
same,Population Fragmented Nuclei (%),[1],13%
same,Population Healthy Nuclei (%),[1],76%
same,Population Hoechst High Intensity Objects (%),[1],12%
same,Population Membrane Permeable-Phenotype (%),[1],7%
same,Population Mitochondria Different-Phenotype (%),[1],5%
same,Population Mitotic Cells (%),[1],78%
same,Population Normal (%),[1],87%
same,Population Pyknosed Nuclei (%),[1],9%
same,Population Tubulin-Different-Phenotype (%),[1],13%
same,Total Cell Count,[1],140
same,Population Apoptotic (%),[2],25%
same,Population Fragmented Nuclei (%),[2],22%
same,Population Healthy Nuclei (%),[2],68%
same,Population Hoechst High Intensity Objects (%),[2],11%
same,Population Membrane Permeable-Phenotype (%),[2],3%
same,Population Mitochondria Different-Phenotype (%),[2],6%
same,Population Mitotic Cells (%),[2],75%
same,Population Normal (%),[2],88%
same,Population Pyknosed Nuclei (%),[2],8%
same,Population Tubulin-Different-Phenotype (%),[2],3%
same,Total Cell Count,[2],87
same,Population Apoptotic (%),[3],31%
same,Population Fragmented Nuclei (%),[3],20%
same,Population Healthy Nuclei (%),[3],68%
same,Population Hoechst High Intensity Objects (%),[3],10%
same,Population Membrane Permeable-Phenotype (%),[3],9%
same,Population Mitochondria Different-Phenotype (%),[3],14%
same,Population Mitotic Cells (%),[3],68%
same,Population Normal (%),[3],89%
same,Population Pyknosed Nuclei (%),[3],11%
same,Population Tubulin-Different-Phenotype (%),[3],12%
same,Total Cell Count,[3],163
same,Population Apoptotic (%),[4],100%
same,Population Fragmented Nuclei (%),[4],4%
same,Population Healthy Nuclei (%),[4],90%
same,Population Hoechst High Intensity Objects (%),[4],8%
same,Population Membrane Permeable-Phenotype (%),[4],10%
same,Population Mitochondria Different-Phenotype (%),[4],12%
same,Population Mitotic Cells (%),[4],0%
same,Population Normal (%),[4],91%
same,Population Pyknosed Nuclei (%),[4],4%
same,Population Tubulin-Different-Phenotype (%),[4],20%
same,Total Cell Count,[4],54
same,Population Apoptotic (%),[5],18%
same,Population Fragmented Nuclei (%),[5],6%
same,Population Healthy Nuclei (%),[5],84%
same,Population Hoechst High Intensity Objects (%),[5],7%
same,Population Membrane Permeable-Phenotype (%),[5],6%
same,Population Mitochondria Different-Phenotype (%),[5],8%
same,Population Mitotic Cells (%),[5],81%
same,Population Normal (%),[5],92%
same,Population Pyknosed Nuclei (%),[5],8%
same,Population Tubulin-Different-Phenotype (%),[5],14%
same,Total Cell Count,[5],144
same,Population Apoptotic (%),[6],40%
same,Population Fragmented Nuclei (%),[6],22%
same,Population Healthy Nuclei (%),[6],70%
same,Population Hoechst High Intensity Objects (%),[6],9%
same,Population Membrane Permeable-Phenotype (%),[6],0%
same,Population Mitochondria Different-Phenotype (%),[6],4%
same,Population Mitotic Cells (%),[6],60%
same,Population Normal (%),[6],90%
same,Population Pyknosed Nuclei (%),[6],7%
same,Population Tubulin-Different-Phenotype (%),[6],4%
same,Total Cell Count,[6],93
same,Population Apoptotic (%),[7],25%
same,Population Fragmented Nuclei (%),[7],13%
same,Population Healthy Nuclei (%),[7],76%
same,Population Hoechst High Intensity Objects (%),[7],6%
same,Population Membrane Permeable-Phenotype (%),[7],8%
same,Population Mitochondria Different-Phenotype (%),[7],7%
same,Population Mitotic Cells (%),[7],75%
same,Population Normal (%),[7],93%
same,Population Pyknosed Nuclei (%),[7],9%
same,Population Tubulin-Different-Phenotype (%),[7],9%
same,Total Cell Count,[7],204
same,Population Apoptotic (%),[8],28%
same,Population Fragmented Nuclei (%),[8],8%
same,Population Healthy Nuclei (%),[8],79%
same,Population Hoechst High Intensity Objects (%),[8],7%
same,Population Mitochondria Different-Phenotype (%),[8],4%
same,Population Mitotic Cells (%),[8],71%
same,Population Normal (%),[8],92%
same,Population Pyknosed Nuclei (%),[8],11%
same,Population Tubulin-Different-Phenotype (%),[8],23%
same,Total Cell Count,[8],74
same,Population Apoptotic (%),[9],41%
same,Population Fragmented Nuclei (%),[9],4%
same,Population Healthy Nuclei (%),[9],89%
same,Population Hoechst High Intensity Objects (%),[9],3%
same,Population Membrane Permeable-Phenotype (%),[9],4%
same,Population Mitochondria Different-Phenotype (%),[9],8%
same,Population Mitotic Cells (%),[9],58%
same,Population Normal (%),[9],96%
same,Population Pyknosed Nuclei (%),[9],5%
same,Population Tubulin-Different-Phenotype (%),[9],11%
same,Total Cell Count,[9],129
same,Population Apoptotic (%),[10],0%
same,Population Fragmented Nuclei (%),[10],10%
same,Population Healthy Nuclei (%),[10],87%
same,Population Hoechst High Intensity Objects (%),[10],7%
same,Population Membrane Permeable-Phenotype (%),[10],1%
same,Population Mitochondria Different-Phenotype (%),[10],5%
same,Population Mitotic Cells (%),[10],100%
same,Population Normal (%),[10],92%
same,Population Pyknosed Nuclei (%),[10],2%
same,Population Tubulin-Different-Phenotype (%),[10],7%
same,Total Cell Count,[10],89
same,Population Apoptotic (%),[11],40%
same,Population Fragmented Nuclei (%),[11],12%
same,Population Healthy Nuclei (%),[11],78%
same,Population Hoechst High Intensity Objects (%),[11],4%
same,Population Membrane Permeable-Phenotype (%),[11],3%
same,Population Mitochondria Different-Phenotype (%),[11],5%
same,Population Mitotic Cells (%),[11],60%
same,Population Normal (%),[11],95%
same,Population Pyknosed Nuclei (%),[11],8%
same,Population Tubulin-Different-Phenotype (%),[11],4%
same,Total Cell Count,[11],300
same,Population Apoptotic (%),[12],33%
same,Population Fragmented Nuclei (%),[12],3%
same,Population Healthy Nuclei (%),[12],89%
same,Population Hoechst High Intensity Objects (%),[12],7%
same,Population Membrane Permeable-Phenotype (%),[12],6%
same,Population Mitochondria Different-Phenotype (%),[12],6%
same,Population Mitotic Cells (%),[12],66%
same,Population Normal (%),[12],92%
same,Population Pyknosed Nuclei (%),[12],7%
same,Population Tubulin-Different-Phenotype (%),[12],21%
same,Total Cell Count,[12],96
